# Experiments:
# Type in all cases: functional
# Staphylococcus aureus [1] = assay: Antibacterial activity against Norfloxacin-resistant Staphylococcus aureus 1199B over-expressing NorA after 16 hrs by microdilution method
# How it was run: (§1)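 Broth microdilution in cation-adjusted Mueller-Hinton broth (20 mg/l Ca2+, 10 mg/L Mg2+), inoculum 5×10^5 CFU/mL. Compounds in DMSO, solvent under 1% in well, tested over 0.12-128 µg/ml. […] Each determined at least twice; values converted to µmol/L.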
# Staphylococcus aureus [2] = assay: Antibacterial activity against erythromycin-resistant Staphylococcus aureus RN4220 after 16 hrs by microdilution method; conditions: RN4220, 16 h; how it was run: as §1
# Staphylococcus aureus [3] = assay: Antibacterial activity against Staphylococcus aureus EMRSA-15 after 16 hrs by microdilution method; conditions: EMRSA-15, 16 h
# How it was run: (§2)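 Broth microdilution in cation-adjusted Mueller-Hinton broth (20 mg/l Ca2+, 10 mg/L Mg2+), inoculum 5×10^5 CFU/mL. Compounds from DMSO stocks, final DMSO <1%, tested over 0.12–128 µg/ml. Incubated 37 °C and read visually after 16 h. MIC is the lowest concentration with no visible growth, determined at least twice and converted to µmol/L.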
# Staphylococcus aureus [4] = assay: Antibacterial activity against tetracycline/methicillin-resistant Staphylococcus aureus XU212 after 16 hrs by microdilution method; conditions: XU212, 16 h; how it was run: as §1
# Escherichia coli = assay: Antibacterial activity against Escherichia coli NCTC 12241 after 16 hrs by microdilution method; conditions: NCTC 12241, 16 h; how it was run: as §2
# Enterococcus faecalis = assay: Antibacterial activity against Enterococcus faecalis NCTC 12697 after 16 hrs by microdilution method; conditions: NCTC 12697, 16 h; how it was run: as §2
# Bacillus subtilis = assay: Antibacterial activity against Bacillus subtilis NCTC 10400 after 16 hrs by microdilution method; conditions: NCTC 10400, 16 h; how it was run: as §2
# Staphylococcus aureus [5] = assay: Antibacterial activity against methicillin-sensitive Staphylococcus aureus NCTC 12981 after 16 hrs by microdilution method; conditions: NCTC 12981, 16 h; how it was run: as §2
# Staphylococcus aureus [6] = assay: Antibacterial activity against methicillin-resistant Staphylococcus aureus NCTC 13373 after 16 hrs by microdilution method; conditions: NCTC 13373, 16 h; how it was run: as §1
smiles,measurement,setting,value
O=C(O)/C(O)=C/C(=O)c1ccc(-c2ccccc2)cc1,MIC,Staphylococcus aureus [1],477 µM
same,MIC,Staphylococcus aureus [2],> 128 µg/mL
same,MIC,Staphylococcus aureus [3],> 128 µg/mL
same,MIC,Staphylococcus aureus [4],> 128 µg/mL
same,MIC,Escherichia coli,> 128 µg/mL
Cc1ccccc1C(=O)/C=C(\O)C(=O)O,MIC,Enterococcus faecalis,> 128 µg/mL
same,MIC,Bacillus subtilis,> 128 µg/mL
same,MIC,Staphylococcus aureus [5],> 128 µg/mL
same,MIC,Staphylococcus aureus [6],> 128 µg/mL
same,MIC,Staphylococcus aureus [1],> 128 µg/mL
same,MIC,Staphylococcus aureus [2],> 128 µg/mL
same,MIC,Staphylococcus aureus [3],> 128 µg/mL
same,MIC,Staphylococcus aureus [4],> 128 µg/mL
same,MIC,Escherichia coli,> 128 µg/mL
CN1CCN(c2ccc(C(=O)/C=C(\O)C(=O)O)cc2)CC1,MIC,Enterococcus faecalis,> 128 µg/mL
same,MIC,Bacillus subtilis,> 128 µg/mL
same,MIC,Staphylococcus aureus [5],> 128 µg/mL
same,MIC,Staphylococcus aureus [6],> 128 µg/mL
same,MIC,Staphylococcus aureus [1],> 128 µg/mL
same,MIC,Staphylococcus aureus [2],> 128 µg/mL
same,MIC,Staphylococcus aureus [3],> 128 µg/mL
same,MIC,Staphylococcus aureus [4],> 128 µg/mL
same,MIC,Escherichia coli,> 128 µg/mL
CC(C)(C)c1ccc(C(=O)/C=C(\O)C(=O)O)cc1,MIC,Staphylococcus aureus [1],1030 µM
same,MIC,Staphylococcus aureus [2],> 128 µg/mL
same,MIC,Staphylococcus aureus [3],> 128 µg/mL
same,MIC,Staphylococcus aureus [4],> 128 µg/mL
same,MIC,Escherichia coli,> 128 µg/mL
O=C(O)/C(O)=C/C(=O)c1ccc(N2CCCC2)cc1,MIC,Enterococcus faecalis,> 128 µg/mL
same,MIC,Bacillus subtilis,> 128 µg/mL
same,MIC,Staphylococcus aureus [5],> 128 µg/mL
same,MIC,Staphylococcus aureus [6],> 128 µg/mL
same,MIC,Staphylococcus aureus [1],> 128 µg/mL
same,MIC,Staphylococcus aureus [2],> 128 µg/mL
same,MIC,Staphylococcus aureus [3],> 128 µg/mL
same,MIC,Staphylococcus aureus [4],> 128 µg/mL
same,MIC,Escherichia coli,> 128 µg/mL
O=C(O)/C(O)=C/C(=O)c1ccc2c(c1)CCCC2,MIC,Enterococcus faecalis,260 µM
same,MIC,Bacillus subtilis,> 128 µg/mL
same,MIC,Staphylococcus aureus [5],> 128 µg/mL
same,MIC,Staphylococcus aureus [6],> 128 µg/mL
same,MIC,Staphylococcus aureus [1],520 µM
same,MIC,Staphylococcus aureus [2],> 128 µg/mL
same,MIC,Staphylococcus aureus [3],520 µM
same,MIC,Staphylococcus aureus [4],> 128 µg/mL
same,MIC,Escherichia coli,> 128 µg/mL
Cc1cc(C(=O)/C=C(\O)C(=O)O)cc(C)c1O,MIC,Enterococcus faecalis,> 128 µg/mL
same,MIC,Bacillus subtilis,> 128 µg/mL
same,MIC,Staphylococcus aureus [5],> 128 µg/mL
same,MIC,Staphylococcus aureus [6],> 128 µg/mL
same,MIC,Staphylococcus aureus [1],> 128 µg/mL
same,MIC,Staphylococcus aureus [2],> 128 µg/mL
same,MIC,Staphylococcus aureus [3],> 128 µg/mL
same,MIC,Staphylococcus aureus [4],> 128 µg/mL
same,MIC,Escherichia coli,> 128 µg/mL
CC(C)c1ccc(C(C)C)c(C(=O)/C=C(\O)C(=O)O)c1,MIC,Staphylococcus aureus [1],232 µM
same,MIC,Staphylococcus aureus [2],464 µM
same,MIC,Staphylococcus aureus [3],232 µM
same,MIC,Staphylococcus aureus [4],464 µM
same,MIC,Escherichia coli,> 128 µg/mL
O=C(O)/C(O)=C/C(=O)c1ccc(-n2ccnc2)cc1,MIC,Enterococcus faecalis,496 µM
same,MIC,Bacillus subtilis,496 µM
same,MIC,Staphylococcus aureus [5],> 128 µg/mL
same,MIC,Staphylococcus aureus [6],248 µM
same,MIC,Staphylococcus aureus [1],124 µM
same,MIC,Staphylococcus aureus [2],> 128 µg/mL
same,MIC,Staphylococcus aureus [3],> 128 µg/mL
same,MIC,Staphylococcus aureus [4],496 µM
same,MIC,Escherichia coli,> 128 µg/mL
Cc1cccc(C(=O)/C=C(\O)C(=O)O)c1,MIC,Enterococcus faecalis,> 128 µg/mL
same,MIC,Bacillus subtilis,> 128 µg/mL
same,MIC,Staphylococcus aureus [5],> 128 µg/mL
same,MIC,Staphylococcus aureus [6],> 128 µg/mL
same,MIC,Staphylococcus aureus [1],> 128 µg/mL
same,MIC,Staphylococcus aureus [2],> 128 µg/mL
same,MIC,Staphylococcus aureus [3],> 128 µg/mL
same,MIC,Staphylococcus aureus [4],> 128 µg/mL
same,MIC,Escherichia coli,> 128 µg/mL
Cc1cc(C)c(C(=O)/C=C(\O)C(=O)O)cc1C,MIC,Enterococcus faecalis,> 128 µg/mL
same,MIC,Bacillus subtilis,> 128 µg/mL
same,MIC,Staphylococcus aureus [5],> 128 µg/mL
same,MIC,Staphylococcus aureus [6],> 128 µg/mL
same,MIC,Staphylococcus aureus [1],> 128 µg/mL
same,MIC,Staphylococcus aureus [2],> 128 µg/mL
same,MIC,Staphylococcus aureus [3],> 128 µg/mL
same,MIC,Staphylococcus aureus [4],> 128 µg/mL
same,MIC,Escherichia coli,> 128 µg/mL
CC(C)c1cc(C(C)C)c(C(=O)CCC(=O)O)c(C(C)C)c1,MIC,Staphylococcus aureus [5],> 128 µg/mL
same,MIC,Staphylococcus aureus [6],> 128 µg/mL
same,MIC,Staphylococcus aureus [1],> 128 µg/mL
same,MIC,Staphylococcus aureus [2],> 128 µg/mL
same,MIC,Staphylococcus aureus [3],> 128 µg/mL
same,MIC,Staphylococcus aureus [4],> 128 µg/mL
same,MIC,Escherichia coli,> 128 µg/mL
Cc1ccc(C(=O)/C=C(\O)C(=O)O)c(C)c1,MIC,Enterococcus faecalis,> 128 µg/mL
same,MIC,Bacillus subtilis,> 128 µg/mL
same,MIC,Staphylococcus aureus [5],> 128 µg/mL
same,MIC,Staphylococcus aureus [6],> 128 µg/mL
same,MIC,Staphylococcus aureus [1],> 128 µg/mL
same,MIC,Staphylococcus aureus [2],> 128 µg/mL
same,MIC,Staphylococcus aureus [3],> 128 µg/mL
same,MIC,Staphylococcus aureus [4],> 128 µg/mL
same,MIC,Escherichia coli,> 128 µg/mL
CN(C)c1ccc(C(=O)/C=C(\O)C(=O)O)cc1,MIC,Enterococcus faecalis,> 128 µg/mL
same,MIC,Bacillus subtilis,> 128 µg/mL
same,MIC,Staphylococcus aureus [5],> 128 µg/mL
same,MIC,Staphylococcus aureus [6],> 128 µg/mL
same,MIC,Staphylococcus aureus [1],> 128 µg/mL
same,MIC,Staphylococcus aureus [2],> 128 µg/mL
same,MIC,Staphylococcus aureus [3],> 128 µg/mL
same,MIC,Staphylococcus aureus [4],> 128 µg/mL
same,MIC,Escherichia coli,> 128 µg/mL
O=C(O)/C(O)=C/C(=O)c1cccc(C(F)(F)F)c1,MIC,Enterococcus faecalis,> 128 µg/mL
same,MIC,Bacillus subtilis,> 128 µg/mL
same,MIC,Staphylococcus aureus [5],> 128 µg/mL
same,MIC,Staphylococcus aureus [6],> 128 µg/mL
same,MIC,Staphylococcus aureus [1],> 128 µg/mL
same,MIC,Staphylococcus aureus [2],> 128 µg/mL
same,MIC,Staphylococcus aureus [3],> 128 µg/mL
same,MIC,Staphylococcus aureus [4],> 128 µg/mL
same,MIC,Escherichia coli,> 128 µg/mL
COc1ccccc1C(=O)/C=C(\O)C(=O)O,MIC,Enterococcus faecalis,> 128 µg/mL
same,MIC,Bacillus subtilis,> 128 µg/mL
same,MIC,Staphylococcus aureus [5],> 128 µg/mL
same,MIC,Staphylococcus aureus [6],> 128 µg/mL
same,MIC,Staphylococcus aureus [1],> 128 µg/mL
same,MIC,Staphylococcus aureus [2],> 128 µg/mL
same,MIC,Staphylococcus aureus [3],> 128 µg/mL
same,MIC,Staphylococcus aureus [4],> 128 µg/mL
same,MIC,Escherichia coli,> 128 µg/mL

# — ChEMBL document CHEMBL4138171, “Design, synthesis and biological evaluation of novel aryldiketo acids with enhanced antibacterial activity against multidrug resistant bacterial strains” (Eur J Med Chem, 2018)
